ChEMBL document CHEMBL1127785, “[[omega-(Heterocyclylamino)alkoxy]benzyl]-2,4-thiazolidinediones as potent antihyperglycemic agents” (1994)
The source made the active and inactive calls. No cut-off for these calls is given here.

Legend:
[1] = test system: Mus musculus; test: Percent reduction in area under glucose tolerance curve at 100 uM/kg dose in diet of mice.; type: functional
Outline: (§1)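 C57 Bl/6 ob/ob mice, 9–10 weeks old at purchase, 6–8 per group, kept at 26 ± 2 °C on a 12 h light/dark cycle. Compound was mixed into powdered diet, given fresh daily for 8 days. Mice were then fasted 5 h and given oral glucose 3 g/kg. Tail blood glucose was measured at 0, 45, 90 and 135 min by hexokinase/G6PDH. Read-out is % AUC reduction vs controls (trapezoid rule), Student's t-test.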

[2] = species on record: Mus musculus; test: No significant effect dose level on blood hemoglobin.; type: functional
Outline: (§2)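 Blood hemoglobin content was measured in C57 Bl/6 ob/ob mice after 8 days of compound given by dietary admixture. The value is the highest dose (µmol/kg of diet) with no significant reduction in blood hemoglobin.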

[3] = Selectivity ratio for Antihyperglycemic potency dose and No significant effect dose; type: functional
[4] = test system: Mus musculus; test: Percent reduction in area under glucose tolerance curve (AUC) was determined at 3 umol/kg dose of diet in mice; type: functional; outline: as §1
[5] = species on record: Mus musculus; test: Antihyperglycemic potency dose producing approximately 25% reduction in area under glucose tolerance curve; type: functional; outline: as §1
[6] = test system: Mus musculus; test: Percent reduction in area under glucose tolerance curve (AUC) was determined at 10 umol/kg dose of diet in mice; type: functional; outline: as §1
[7] = test system: Mus musculus; test: Percent reduction in area under glucose tolerance curve at 300 uM/kg dose in diet of mice.; type: functional; outline: as §1
[8] = test system: Mus musculus; test: Percent reduction in area under glucose tolerance curve (AUC) was determined at 100 umol/kg dose of diet in mice; IA = No significant activity; type: functional, organism-based; outline: as §1
[9] = test system: Mus musculus; test: Percent reduction in area under glucose tolerance curve (AUC) was determined at 30 umol/kg dose of diet in mice; IA = No significant activity; type: functional, organism-based; outline: as §1
[10] = test system: Mus musculus; test: Percent reduction in area under glucose tolerance curve (AUC) was determined at 30 umol/kg dose of diet in mice; type: functional; outline: as §1
[11] = test system: Mus musculus; test: Percent reduction in area under glucose tolerance curve (AUC) was determined at 1000 umol/kg dose of diet in mice; IA = No significant activity; type: functional, organism-based; outline: as §1
[12] = species on record: Mus musculus; test: No significant effect dose level on blood hemoglobin; type: functional; outline: as §2
[13] = test system: Mus musculus; test: Percent reduction in area under glucose tolerance curve (AUC) was determined at 3000 umol/kg dose of diet in mice; type: functional; outline: as §1
[14] = test system: Mus musculus; test: Percent reduction in area under glucose tolerance curve (AUC) was determined at 10 umol/kg dose of diet in mice; IA = No significant activity; type: functional, organism-based; outline: as §1
[15] = test system: Mus musculus; test: Percent reduction in area under glucose tolerance curve (AUC) was determined at 1000 umol/kg dose of diet in mice; type: functional; outline: as §1
[16] = test system: Mus musculus; test: Percent reduction in area under glucose tolerance curve (AUC) was determined at 3 umol/kg dose of diet in mice; IA = No significant activity; type: functional, organism-based; outline: as §1
[17] = test system: Mus musculus; test: Percent reduction in area under glucose tolerance curve (AUC) was determined at 300 umol/kg dose of diet in mice; IA = No significant activity; type: functional, organism-based; outline: as §1
[18] = test system: Mus musculus; test: Percent reduction in area under glucose10 umol/kg dose of diet in mice; type: functional; outline: as §1

Cc1nc(N(C)CCOc2ccc(CC3SC(=O)NC3=O)cc2)sc1-c1ccccc1 (stereo not drawn)
Reduction [1]: 39% | Dose [2]: <300 µM/kg | Selectivity ratio [3]: < 100 | Reduction [4]: 33% | Dose [5]: 3 µM/kg | Reduction [6]: 27%

CN(CCCOc1ccc(CC2SC(=O)NC2=O)cc1)c1nc2ccccc2o1 (stereo not drawn)
Reduction [7]: 32% | Reduction [8]: inactive

CN(CCOc1ccc(CC2SC(=O)NC2=O)cc1)C(=O)NCc1ccccc1 (stereo not drawn)
Reduction [7]: 41% | Reduction [9]: Not significant

O=C1NC(=O)C(Cc2ccc(OCCNc3ncccn3)cc2)S1 (stereo not drawn)
Reduction [10]: 15%

CN(CC(Oc1ccc(CC2SC(=O)NC2=O)cc1)c1ccccc1)c1nc2ccccc2o1 (stereo not drawn)
Reduction [9]: Not significant

CN(CCOc1ccc(/C=C2\SC(=O)NC2=O)cc1)c1nc2ccccc2o1
Reduction [7]: 30%

CN(CCOc1ccc(CC2SC(=O)NC2=O)cc1)c1nc2ccccc2o1 (stereo not drawn) [BRL-48482]
Reduction [1]: 57% | Dose [2]: 30 µM/kg | Reduction [7]: 42% | Selectivity ratio [3]: 10 | Dose [5]: 3 µM/kg | Reduction [10]: 52%

CN(CCOc1ccc(C2SC(=O)NC2=O)cc1)c1nc2ccccc2o1 (stereo not drawn)
Reduction [11]: inactive

Cc1c(C)c2c(c(C)c1O)CCC(C)(COc1ccc(CC3SC(=O)NC3=O)cc1)O2 (stereo not drawn) [TROGLITAZONE]
Dose [12]: 600 µM/kg | Reduction [7]: 20% | Selectivity ratio [3]: 1.5 | Dose [5]: 400 µM/kg | Reduction [8]: inactive | Reduction [13]: 48%

CN(CCOc1ccc(CC2SC(=O)NC2=O)cc1)c1nccs1 (stereo not drawn)
Reduction [1]: 58% | Reduction [14]: Not significant

CN(CCOc1ccc(CC2SC(=O)NC2=O)cc1)c1ncccn1 (stereo not drawn)
Reduction [1]: 43% | Dose [12]: 100 µM/kg | Selectivity ratio [3]: 10 | Reduction [4]: 18% | Dose [5]: 10 µM/kg | Reduction [6]: 18%

CN(CCOc1ccc(CC2OC(=O)NC2=O)cc1)c1nc2ccccc2o1 (stereo not drawn)
Reduction [1]: 23% | Reduction [15]: 52% | Reduction [7]: 41% | Reduction [9]: Not significant

CN(CCOc1ccc(CCC2SC(=O)NC2=O)cc1)c1nc2ccccc2o1 (stereo not drawn)
Reduction [8]: Not significant

Cc1nc(N(C)CCOc2ccc(CC3SC(=O)NC3=O)cc2)sc1C (stereo not drawn)
Reduction [10]: 47% | Reduction [14]: Not significant

Cc1csc(N(C)CCOc2ccc(CC3SC(=O)NC3=O)cc2)n1 (stereo not drawn)
Reduction [4]: 14% | Reduction [10]: 53% | Reduction [6]: 28%

CCc1ccc(CCOc2ccc(CC3SC(=O)NC3=O)cc2)nc1 (stereo not drawn) [PIOGLITAZONE]
Reduction [15]: 62% | Reduction [7]: 35% | Reduction [8]: inactive | Reduction [13]: 63%

Cc1ccnc(N(C)CCOc2ccc(CC3SC(=O)NC3=O)cc2)c1 (stereo not drawn)
Reduction [7]: 41% | Reduction [10]: 34% | Reduction [16]: Not significant

O=C(NCCOc1ccc(CC2SC(=O)NC2=O)cc1)Nc1ccccc1 (stereo not drawn)
Reduction [1]: 21% | Reduction [15]: 58%

CN(CCOc1ccc(CC2SC(=O)NC2=O)cc1)c1ccc([N+](=O)[O-])cn1 (stereo not drawn)
Reduction [9]: Not significant

CN(CC(O)COc1ccc(CC2SC(=O)NC2=O)cc1)c1nc2ccccc2o1 (stereo not drawn)
Reduction [8]: Not significant

O=C1NC(=O)C(Cc2ccc(OCCNC(=S)Nc3ccccc3)cc2)S1 (stereo not drawn)
Reduction [1]: 10% | Reduction [15]: 43% | Reduction [9]: Not significant

CN(CCSc1ccc(CC2SC(=O)NC2=O)cc1)c1nc2ccccc2o1 (stereo not drawn)
Reduction [1]: 20%

O=C(NCCOc1ccc(CC2SC(=O)NC2=O)cc1)Nc1ccc(F)cc1 (stereo not drawn)
Reduction [11]: Not significant

CN(CCOc1ccc(CC2CC(=O)NC2=O)cc1)c1nc2ccccc2o1 (stereo not drawn)
Reduction [17]: Not significant

CN(CCOc1ccc(CC2SC(=O)NC2=O)cc1)c1nccc(-c2ccccc2)n1 (stereo not drawn)
Reduction [14]: Not significant

CN(CCOc1ccc(CC2SC(=O)NC2=O)cc1)/C(=N/c1ccccc1)NC#N (stereo not drawn)
Reduction [17]: Not significant

CC(CN(C)c1nc2ccccc2o1)Oc1ccc(CC2SC(=O)NC2=O)cc1 (stereo not drawn)
Reduction [17]: Not significant

Cc1sc(N(C)CCOc2ccc(CC3SC(=O)NC3=O)cc2)nc1-c1ccccc1 (stereo not drawn)
Reduction [1]: 37% | Reduction [10]: 20% | Reduction [14]: Not significant

CN(CCOc1ccc(CC2SC(=O)NC2=O)cc1)c1ccc(Cl)cn1 (stereo not drawn)
Reduction [7]: 44% | Reduction [9]: Not significant

CN(CCOc1ccc(CC2SC(=O)NC2=O)cc1)c1nc(-c2ccccc2)cs1 (stereo not drawn)
Reduction [1]: 34% | Reduction [9]: Not significant

CN(CCOc1ccc(CC2SC(=O)NC2=O)cc1)c1ncccc1Cl (stereo not drawn)
Reduction [7]: 40% | Reduction [10]: 15%

CC(=O)N(CCOc1ccc(CC2SC(=O)NC2=O)cc1)c1ncccn1 (stereo not drawn)
Reduction [10]: 19%

CN(CCOc1ccc(/C=C2\SC(=O)NC2=O)cc1)c1ccccn1
Reduction [7]: 47% | Reduction [9]: inactive

Cc1nc(N(C)CCOc2ccc(CC3SC(=O)NC3=O)cc2)oc1C (stereo not drawn)
Reduction [10]: 33% | Reduction [16]: Not significant | Reduction [6]: 16%

CN(CCOc1ccc(CC2SC(=O)NC2=O)cc1)c1ncc(-c2ccccc2)o1 (stereo not drawn)
Reduction [10]: 22% | Reduction [6]: 20%

CN(CCOc1ccc(CC2SC(=O)NC2=O)cc1)c1ccccn1 (stereo not drawn) [ROSIGLITAZONE]
Reduction [1]: 56% | Dose [2]: 300 µM/kg | Reduction [18]: 31% | Reduction [7]: 61% | Selectivity ratio [3]: 100 | Reduction [4]: 17% | Dose [5]: 3 µM/kg | Reduction [10]: 41%

CC(COc1ccc(CC2SC(=O)NC2=O)cc1)N(C)c1nc2ccccc2o1 (stereo not drawn)
Reduction [7]: 38% | Reduction [8]: Not significant

O=C1NC(=O)C(Cc2ccc(OCCNc3nc4ccccc4o3)cc2)S1 (stereo not drawn)
Reduction [1]: 44% | Reduction [9]: Not significant

CN(CCOc1ccc(CC2SC(=O)NC2=O)cc1)c1ccncc1 (stereo not drawn)
Reduction [14]: Not significant

CC1(COc2ccc(CC3SC(=O)NC3=O)cc2)CCCCC1 (stereo not drawn) [CIGLITAZONE]
Reduction [17]: inactive | Reduction [13]: 41%

CN1C(=O)SC(Cc2ccc(OCCN(C)c3nc4ccccc4o3)cc2)C1=O (stereo not drawn)
Reduction [15]: 42% | Reduction [8]: Not significant

CN(CCOc1ccc(CC2SC(=O)NC2=O)cc1)C(=O)Nc1ccccc1 (stereo not drawn)
Reduction [7]: 27%

O=C1NC(=O)C(Cc2ccc(OCCN(Cc3ccccc3)c3nc4ccccc4s3)cc2)S1 (stereo not drawn)
Reduction [7]: 56% | Reduction [8]: Not significant

CN(CCOc1ccc(CC2SC(=O)NC2=O)cc1)c1ccc(N)cn1 (stereo not drawn)
Reduction [9]: Not significant

O=C(NCCOc1ccc(CC2SC(=O)NC2=O)cc1)Nc1ccc(Cl)c(Cl)c1 (stereo not drawn)
Reduction [17]: Not significant

CN(CCOc1ccc(CC2[Se]C(=O)NC2=O)cc1)c1nc2ccccc2o1 (stereo not drawn)
Reduction [1]: 45% | Reduction [14]: Not significant

COc1cccc(N(C)CCOc2ccc(CC3SC(=O)NC3=O)cc2)n1 (stereo not drawn)
Reduction [7]: 35% | Reduction [9]: Not significant

Cc1cccc(N(C)CCOc2ccc(CC3SC(=O)NC3=O)cc2)n1 (stereo not drawn)
Reduction [7]: 33% | Reduction [9]: Not significant

COc1ccc(NC(=O)NCCOc2ccc(CC3SC(=O)NC3=O)cc2)cc1 (stereo not drawn)
Reduction [17]: Not significant

CN(CCOc1ccc(CC2SC(=O)NC2=O)cc1)c1cnccn1 (stereo not drawn)
Reduction [1]: 46% | Reduction [14]: Not significant

O=C(NCCOc1ccc(CC2SC(=O)NC2=O)cc1)Nc1ccc(Cl)cc1 (stereo not drawn)
Reduction [17]: Not significant

Cc1ccc(N(C)CCOc2ccc(CC3SC(=O)NC3=O)cc2)nc1 (stereo not drawn)
Reduction [1]: 19% | Reduction [7]: 35% | Reduction [10]: 18%

CC(C)N(CCOc1ccc(CC2SC(=O)NC2=O)cc1)c1nc2ccccc2o1 (stereo not drawn)
Reduction [1]: 20%

CN(CCOc1ccc(CC2SC(=O)NC2=O)cc1)c1nc2ccccc2s1 (stereo not drawn)
Reduction [1]: 51% | Reduction [7]: 66% | Reduction [16]: Not significant | Reduction [6]: 36%

CN(CCCCOc1ccc(CC2SC(=O)NC2=O)cc1)c1nc2ccccc2o1 (stereo not drawn)
Reduction [7]: 25% | Reduction [9]: Not significant
